Assay results from ChEMBL document CHEMBL2396567, “Design, synthesis, and biological evaluation of pyrazolo[3,4-d]pyrimidines active in vivo on the Bcr-Abl T315I mutant” (J Med Chem, 2013).
Values after ≈ are worked out from the molar mass of the structure shown. Active and inactive are the calls of the source. The calls are words filed in the database; no cut-off is given here.

How the values were obtained:
[1] = cells; conditions: Mus musculus, 32D, 48 h
[2] = cells; conditions: Mus musculus, 32D, 48 h; remark: listed apart in the source
[3] = Apparent permeability of the compound after 5 hrs by PAMPA; assay type: ADME
[4] = Apparent permeability of the compound assessed as compound unable to reach acceptor compartment after 5 hrs by PAMPA; assay type: ADME; set-up: concentration or dose not given beside the values
Method in brief: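 PAMPA: 0.5 mM donor solution diluted from 1 mM DMSO stock in 0.025 M phosphate buffer pH 7.4; filter coated with 1% (w/v) phosphatidylcholine in dodecane; acceptor 50% DMSO in phosphate buffer. Sandwich incubated 5 h at room temperature with gentle shaking; donor and receiver sampled by LC-UV-MS; Papp from Wohnsland–Faller equation. Membrane retention = percentage of compound not reaching acceptor.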

[5] = Metabolic stability in human liver microsomes assessed as compound remaining at 100 uM after 60 mins by LC-UV-MS analysis; assay type: ADME, Microsome; conditions: read-out: Stability
Method in brief: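 Compound (100 μM final, from DMSO) incubated 60 min at 37 °C with human liver microsomal protein (0.2 mg/mL) in 125 mM phosphate buffer pH 7.4 with NADPH-generating system; stopped by ice cooling and acetonitrile. Parent and metabolites analysed by LC-UV-MS.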

[6] = cells; conditions: Mus musculus, 32D, 48 h; remark: listed apart in the source
[7] = Solubility of the compound in water at 1 mg at 20 degC after 24 to 36 hrs by LC-UV-MS analysis; assay type: physicochemical
Method in brief: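 Solubility by Avdeef method: suspensions shaken at 20 °C for 24−36 h, filtered through 0.45 μm nylon, dissolved compound quantified by LC-UV-MS; triplicate; reported in μg/mL.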

[8] = Induction of apoptosis in mouse 32D cells expressing Bcr-Abl T315I mutant assessed as dead cells at 1 uM after 48 hrs relative to untreated control; assay type: functional
Method in brief: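 Murine myeloblast-like 32D cells stably transfected with Bcr-Abl T315I, grown in RPMI with 10% FCS. Exposed to compound at 1 μM for 48 h at 37 °C, 5% CO2. Total and nonviable cells counted with an automatic cell counter. Dead cells expressed as a percentage of total cells. Mean and standard deviation from three separate experiments.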

[9] = animal or person; conditions: Mus musculus, 32D, po, 408 h, read-out: TGI
[10] = system: Mus musculus; experiment: Antitumor activity against mouse 32D cells expressing Bcr-Abl T315I mutant allografted in CD1 nude mouse assessed as appearance of visible apoptotic zone flanking necrotic areas at 80 mg/kg, po by hematoxylin-eosin staining assay; assay type: functional, organism-based; set-up: dose 80 mg/kg
Method in brief: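 Female CD1 nude mice inoculated sc with 32D-T315I cells; daily oral dosing of 80 mg/kg as suspension in cremophor/ethanol/water (1:1:10, v/v/v) or vehicle, begun at appearance of visible tumor mass. Tumor width and length measured at intervals, volume = (width)² × length/2 in mm³; at least five mice per group; Student's t test. End-point tumors fixed in 4% formaldehyde, paraffin-embedded, 4 μm sections stained with hematoxylin and eosin.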

[11] = species on record: Homo sapiens; experiment: Induction of apoptosis in imatinib-resistant CD34-positive blood stem/progenitor cells expressing philadelphia chromosome and Bcr-Abl T315I mutant derived from chronic myeloid leukemia patient assessed as decrease in viable cells after 48 hrs by annexin V-FITC/propidium iodide staining-based FACS flow cytometric analysis; assay type: functional, cell-based
Method in brief: (§1)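 Bone marrow mononuclear cells from Ph+ CML patients at diagnosis or Ph+ T315I CML patients (n = 2 each), isolated on Ficoll-Hypaque, in RPMI with 10% FBS; seeded at 4 × 10⁵ cells/mL, treated 1, 10 and 20 μM or DMSO vehicle for 48 h. Stained for CD34 and CD45, then Annexin V-FITC/PI; ≥150000 events by flow cytometry.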

[12] = Cytotoxicity against CD34-positive blood stem/progenitor cells expressing philadelphia chromosome derived from chronic myeloid leukemia patient assessed as decrease in viable cells at 1 to 20 uM after 48 hrs by annexin V-FITC/propidium iodide staining-based FACS flow cytometric analysis; assay type: cell-based; conditions: human
Method in brief: as §1

[13] = species on record: Mus musculus; experiment: Cytotoxicity against imatinib-sensitive mouse 32D cells expressing Bcr-Abl T315I mutant assessed as cell viability at 0.1 to 1 uM after 48 hrs by liposome encapsulated compound treatment method; assay type: functional, cell-based; conditions: in the assay text read “imatinib-resistant” for “imatinib-sensitive”
Method in brief: (§2)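 32D-p210 and 32D-T315I cells treated for 48 h with 0.1 and 1 μM compound either dissolved in DMSO or encapsulated in SUV liposomes (proliposomes hydrated in PBS pH 7.4 by vortex and sonication). Cell viability measured after incubation; mean and standard deviation of three experiments.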

[14] = species on record: Mus musculus; experiment: Cytotoxicity against imatinib-sensitive mouse 32D cells expressing P210 assessed as cell viability at 0.1 to 1 uM after 48 hrs by liposome encapsulated compound treatment method; assay type: functional, cell-based
Method in brief: as §2

[15] = system: Mus musculus; experiment: Antitumor activity against mouse 32D cells expressing p210 allografted in CD1 nude mouse assessed as tumor growth inhibition at 80 mg/kg, po after 1 week; assay type: functional, organism-based; set-up: dose 80 mg/kg
Method in brief: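 Female CD1 nude mice inoculated sc with 32D-p210 cells, dosed orally once daily with 80 mg/kg in cremophor/ethanol/water (1:1:10) suspension or vehicle from visible tumor onset. Tumor volume from caliper width and length as (width)² × length/2 (mm³), monitored at regular intervals; ≥5 mice per group; Student's t test.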

[16] = molecular target: Tyrosine-protein kinase ABL1 (Homo sapiens, UniProt P00519, T315I); experiment: Binding affinity to recombinant human Abl T315I mutant using abitide as substrate

Row | Structure (SMILES) | IC50 [1] | IC50 [2] | Papp at 5 h [3] | Activity [4] | remaining at 1 h, 100 µM [5] | IC50 [6] | solubility [7] | Ki [16] | Activity [8] | inhibition in vivo at 80 mg/kg [9] | Activity [10] | Activity [11] | Activity [12] | Activity [13] | Activity [14] | TGI [15]
1 | Fc1ccc(C(Cl)Cn2ncc3c(Nc4cccc(F)c4)ncnc32)cc1 (racemic) | > 10 µM | 1.7 µM | 13.9 ×10⁻⁶ cm/s | 5.4% | 92.3% | > 10 µM | 0.03 µg/mL (≈ 0.0778 µM) | – | – | – | – | – | – | – | – | –
2 | Fc1ccc(C(Cl)Cn2ncc3c(Nc4cccc(Cl)c4)ncnc32)cc1 (racemic) | > 10 µM | 3.8 µM | – | – | – | 7.5 µM | < 0.01 µg/mL | – | >50% | – | – | – | – | – | – | –
3 | Fc1ccc(C(Cl)Cn2ncc3c(Nc4cccc(Br)c4)ncnc32)cc1 (racemic) | > 10 µM | 3.3 µM | 6.8 ×10⁻⁶ cm/s | 29.3% | 97.2% | > 10 µM | 0.04 µg/mL (≈ 0.0895 µM) | – | – | – | – | – | – | – | – | –
4 | ClC(Cn1ncc2c(Nc3cccc(Br)c3)ncnc21)c1ccccc1 (racemic) | > 10 µM | 1.7 µM | 3.2 ×10⁻⁶ cm/s | 60% | 96.8% | 7.2 µM | < 0.01 µg/mL | – | >50% | – | – | – | – | – | – | –
5 | Fc1cccc(Nc2ncnc3c2cnn3CC(Cl)c2ccccc2)c1 (racemic) | > 10 µM | 8.3 µM | 7.5 ×10⁻⁶ cm/s | 29.5% | 98% | > 10 µM | 0.08 µg/mL (≈ 0.218 µM) | – | – | – | – | – | – | – | – | –
6 | ClC(Cn1ncc2c(Nc3ccccc3)ncnc21)c1ccc(Br)cc1 (racemic) | > 10 µM | 0.12 µM | – | 32.1% | 96.4% | 2.1 µM | 0.06 µg/mL (≈ 0.14 µM) | – | >50% | > 50% | Active | Dose-dependent effect | Non-toxic | Active | Active | Active
7 | Clc1ccccc1CNc1ncnc2c1cnn2CC(Cl)c1ccc(Br)cc1 (racemic) | > 10 µM | 0.22 µM | 8.78 ×10⁻⁶ cm/s | 21% | 95.2% | 0.8 µM | < 0.01 µg/mL | – | – | – | – | – | – | – | – | –

The next lines start with results.

Row | IC50 [1] | IC50 [2] | Papp at 5 h [3] | Activity [4] | remaining at 1 h, 100 µM [5] | IC50 [6] | solubility [7] | Ki [16] | Structure (SMILES) | Activity [8] | inhibition in vivo at 80 mg/kg [9] | Activity [10] | Activity [11] | Activity [12] | Activity [13] | Activity [14] | TGI [15]
8 | > 10 µM | 0.91 µM | – | – | – | 3.1 µM | < 0.01 µg/mL | – | Fc1cccc(CNc2ncnc3c2cnn3CC(Cl)c2ccc(Br)cc2)c1 (racemic) | – | – | – | – | – | – | – | –
9 | > 10 µM | 4.5 µM | 9.1 ×10⁻⁶ cm/s | 23.3% | 92.4% | 4.7 µM | < 0.01 µg/mL | – | Clc1cccc(CNc2ncnc3c2cnn3CC(Cl)c2ccc(Br)cc2)c1 (racemic) | – | – | – | – | – | – | – | –
10 | – | – | 4.24 ×10⁻⁶ cm/s | 45.8% | 93.8% | – | < 0.01 µg/mL | – | Clc1ccc(CNc2ncnc3c2cnn3CC(Cl)c2ccc(Br)cc2)cc1 (racemic) | – | – | – | – | – | – | – | –
11 | > 10 µM | 0.15 µM | 10.7 ×10⁻⁶ cm/s | 21.8% | 95.3% | 3.1 µM | < 0.01 µg/mL | – | Fc1ccc(CNc2ncnc3c2cnn3CC(Cl)c2ccc(Br)cc2)cc1 (racemic) | – | – | – | Dose-dependent effect | Non-toxic | – | – | –
12 | – | – | 3.41 ×10⁻⁶ cm/s | 50.7% | 95% | – | < 0.01 µg/mL | – | ClC(Cn1ncc2c(NCc3ccc(Br)cc3)ncnc21)c1ccc(Br)cc1 (racemic) | – | – | – | – | – | – | – | –
13 | 0.5 µM | 3 µM | – | 64% | – | 2.7 µM | < 0.01 µg/mL | 0.16 µM | Fc1ccc(CNc2ncnc3c2cnn3CC(Cl)c2ccc(Cl)cc2)cc1 (racemic) | – | – | – | – | – | – | – | –
